Experimental data taken from ChEMBL document CHEMBL3397001, “Metabolic glycoengineering sensitizes drug-resistant pancreatic cancer cells to tyrosine kinase inhibitors erlotinib and gefitinib” (2015).
Active and inactive are the calls of the source.

What was measured:
SW1990 [1] = experiment: Potentiation of erlotinib-induced antiproliferative effect against human SW1990 cells assessed as combination index pre-treated with 12.5 and 25 uM compound for 48 hrs followed by erlotinib exposure for additional after 72 hrs by cell counting method; type: functional
In short: (§1)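 Cells given sugar analog (0, 25 or 50 μM; 12.5 or 25 μM for the azido analog) plus a concentration range of erlotinib or gefitinib, and growth inhibition measured. Synergy expressed as Combination Index, CI = D1/(Dx)1 + D2/(Dx)2, plotted against percent inhibition. At least 3 biological replicates; mean ± SEM.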

SW1990 [2] = experiment: Inhibition of cell proliferation of human SW1990 cells at <25 uM after 72 hrs by cell counting method
[3] = molecular target: Epidermal growth factor receptor (Homo sapiens) (UniProt P00533); experiment: Increase in sialylation of EGFR in human SW1990 cells after 48 hrs by mass spectrometry based glycosite and glycan analysis method; type: cell-based
In short: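 EGFR sialylation in treated cells assessed by mass spectrometry-based glycosite and glycan analysis.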

[4] = molecular target: Epidermal growth factor receptor (Homo sapiens) (UniProt P00533); experiment: Inhibition of Alexa fluor 488-labeled EGFbinding to EGFR in human SW1990 cells assessed as reduction in available surface bound EGFR at 100 uM after 1 hr by flow cytometry; type: cell-based
In short: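 Intact cells incubated with Alexa Fluor 488-labeled EGF for one hour at room temperature, then surface-bound label read by flow cytometry (saturation binding). At least 3 biological replicates; mean ± SEM.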

[5] = molecular target: Epidermal growth factor receptor (Homo sapiens) (UniProt P00533); experiment: Inhibition of EGFR phosphorylation in human SW1990 cells at 50 and 100 uM by immunofluorescence assay; type: cell-based
In short: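 Treated cells stimulated with EGF for 2.0 min, fixed, stained with anti-p-EGFR plus FITC-labeled anti-rabbit secondary and DAPI, then imaged by immunofluorescence microscopy.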

[6] = molecular target: Epidermal growth factor receptor (Homo sapiens) (UniProt P00533); experiment: Inhibition of EGFR phosphorylation in human SW1990 cells at 25 to 100 uM by Western blotting method; type: cell-based
In short: (§2)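 Cells exposed to increasing analog levels; lysates immunoblotted for phospho-EGFR and total EGFR. Significance threshold p < 0.05.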

SW1990 [7] = experiment: Effect on total EGFR levels in human SW1990 cells at 25 to 100 uM by Western blotting method; type: functional, cell-based; in short: as §2
[8] = molecular target: Epidermal growth factor receptor (Homo sapiens) (UniProt P00533); experiment: Inhibition of EGFR-mediated STAT3 phosphorylation in human SW1990 cells at 25 to 100 uM by Western blotting method; type: cell-based
In short: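 Cells treated at several analog concentrations; lysates immunoblotted for phospho-STAT3, with band intensity quantified by densitometry. At least 3 biological replicates; mean + SEM; p < 0.05.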

SW1990 [9] = experiment: Inhibition of cell proliferation of human SW1990 cells at 100 to 300 uM after 48 hrs by cell counting method; type: functional, cell-based
SW1990 [10] = experiment: Inhibition of cell proliferation of human SW1990 cells at 25 and 50 uM after 48 hrs by cell counting method; type: functional, cell-based
SW1990 [11] = experiment: Potentiation of erlotinib-induced antiproliferative effect against human SW1990 cells pre-treated with 50 uM compound for 48 hrs followed by erlotinib exposure for additional after 72 hrs by cell counting method; type: functional, cell-based; in short: as §1
SW1990 [12] = experiment: Potentiation of gefitinib-induced antiproliferative effect against human SW1990 cells pre-treated with 50 uM compound for 48 hrs […] for additional after 72 hrs by cell counting method; type: functional, cell-based; in short: as §1
SW1990 [13] = experiment: Potentiation of gefitinib-induced antiproliferative effect against human SW1990 cells assessed as combination index pre-treated with 50 uM compound for 48 hrs […] for additional after 72 hrs by cell counting method; type: functional; in short: as §1
SW1990 [14] = experiment: Potentiation of erlotinib-induced antiproliferative effect against human SW1990 cells assessed as combination index pre-treated with 50 uM compound for 48 hrs followed by erlotinib exposure for additional after 72 hrs by cell counting method; type: functional; in short: as §1
SW1990 [15] = experiment: Potentiation of erlotinib-induced antiproliferative effect against human SW1990 cells pre-treated with 25 uM compound for 48 hrs followed by erlotinib exposure for additional after 72 hrs by cell counting method; type: functional, cell-based; in short: as §1
SW1990 [16] = experiment: Potentiation of gefitinib-induced antiproliferative effect against human SW1990 cells pre-treated with 25 uM compound for 48 hrs […] for additional after 72 hrs by cell counting method; type: functional, cell-based; in short: as §1

Chain of Epidermal growth factor receptor (Homo sapiens) (P00533 whole entry): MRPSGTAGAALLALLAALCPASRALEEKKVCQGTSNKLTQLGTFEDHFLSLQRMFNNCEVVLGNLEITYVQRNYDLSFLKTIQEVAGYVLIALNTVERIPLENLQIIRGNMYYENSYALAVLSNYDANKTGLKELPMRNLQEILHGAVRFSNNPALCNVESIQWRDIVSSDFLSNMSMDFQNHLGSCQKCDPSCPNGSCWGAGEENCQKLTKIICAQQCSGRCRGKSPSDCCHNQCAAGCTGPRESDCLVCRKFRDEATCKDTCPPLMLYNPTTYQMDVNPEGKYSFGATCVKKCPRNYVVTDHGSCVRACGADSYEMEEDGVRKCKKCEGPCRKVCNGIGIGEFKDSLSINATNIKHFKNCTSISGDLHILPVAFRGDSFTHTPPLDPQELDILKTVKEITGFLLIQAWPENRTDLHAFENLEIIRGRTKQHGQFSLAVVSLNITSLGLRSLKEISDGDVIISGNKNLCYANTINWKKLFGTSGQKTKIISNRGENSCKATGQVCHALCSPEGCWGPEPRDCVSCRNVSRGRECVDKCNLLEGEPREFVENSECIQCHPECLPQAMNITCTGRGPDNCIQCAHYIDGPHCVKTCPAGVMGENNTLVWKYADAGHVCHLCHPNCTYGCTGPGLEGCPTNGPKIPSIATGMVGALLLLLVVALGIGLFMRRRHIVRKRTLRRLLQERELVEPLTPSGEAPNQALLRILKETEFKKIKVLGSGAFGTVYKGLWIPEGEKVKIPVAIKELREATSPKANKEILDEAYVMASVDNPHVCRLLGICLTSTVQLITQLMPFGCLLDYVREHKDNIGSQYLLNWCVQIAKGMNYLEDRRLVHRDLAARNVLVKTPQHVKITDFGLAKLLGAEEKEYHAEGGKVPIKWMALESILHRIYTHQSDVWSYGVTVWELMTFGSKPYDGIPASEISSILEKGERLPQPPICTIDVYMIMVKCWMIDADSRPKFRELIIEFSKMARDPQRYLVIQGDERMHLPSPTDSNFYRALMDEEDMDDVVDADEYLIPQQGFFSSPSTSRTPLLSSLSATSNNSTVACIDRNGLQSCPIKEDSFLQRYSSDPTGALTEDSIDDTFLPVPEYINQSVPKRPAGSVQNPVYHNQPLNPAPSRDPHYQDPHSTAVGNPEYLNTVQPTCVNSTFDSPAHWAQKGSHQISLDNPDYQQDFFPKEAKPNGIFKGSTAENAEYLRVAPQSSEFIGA

SMILES	CI (SW1990 [1])	inhibition (SW1990 [2])	fold change (FC) [3]	inhibition [4]	inhibition [5]	inhibition [6]	Activity (SW1990 [7])	inhibition [8]	inhibition (SW1990 [9])	inhibition (SW1990 [10])	Activity (SW1990 [11])	Activity (SW1990 [12])	CI (SW1990 [13])	CI (SW1990 [14])	Activity (SW1990 [15])	Activity (SW1990 [16])
CCCC(=O)OC1O[C@H](CO)[C@@H](OC(=O)CCC)[C@H](OC(=O)CCC)[C@@H]1NC(=O)CN=[N+]=[N-] (stereo partly specified)	0.34	Active	–	–	–	–	–	–	–	–	–	–	–	–	–	–
CCCC(=O)OC1O[C@H](CO)[C@@H](OC(=O)CCC)[C@H](OC(=O)CCC)[C@@H]1NC(C)=O (stereo partly specified)	–	–	2	Active	Active	Active	inactive	Dose-dependent effect	Active	inactive	Active	Active	0.23	0.23	Active	Active
